Source: PubChem (The Scripps Research Institute Molecular Screening Center)
This is a sample that favours compounds with a hit; in the whole collection about 4.5% have one here.
OX1R antag-1: antagonists of human orexin 1 receptor (OX1R); Orexin/Hypocretin receptor type 1 (Homo sapiens), O43613; OX1R-expressing cells, FRET antagonist read-out; inhibition, % at 6.6 µM; actives 1.8% (n = 330,000); in the data active = inhibition mostly above about 38%, no sharp cut-off; inactive = mostly below about 40%;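 note: 0% = agonist challenge alone and 100% = reference antagonist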
TAAR1 ag: human TAAR1 agonists, primary screen, Fluo-8 calcium fluorescence, CHO RD-HGA16 cells; vehicle wells 0%, saturating PEA agonist 100%; actives 0.99% (n = 360,000); Trace amine-associated receptor 1 (Homo sapiens), Q96RJ0; activation, % at 3 µM;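 active = activation above the mean activation of all test compounds in the run plus 3 SD, cut at about 38% in these data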
Target sequence (Q96RJ0 whole entry, looked up): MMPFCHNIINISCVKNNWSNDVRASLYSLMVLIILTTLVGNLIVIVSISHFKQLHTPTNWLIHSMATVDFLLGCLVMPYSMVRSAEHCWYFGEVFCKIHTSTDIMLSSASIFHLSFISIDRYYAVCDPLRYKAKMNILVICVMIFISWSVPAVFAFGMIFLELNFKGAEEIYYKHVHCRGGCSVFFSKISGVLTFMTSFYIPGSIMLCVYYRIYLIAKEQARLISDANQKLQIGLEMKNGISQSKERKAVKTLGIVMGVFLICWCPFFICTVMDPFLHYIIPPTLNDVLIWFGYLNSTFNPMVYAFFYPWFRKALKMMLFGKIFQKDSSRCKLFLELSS
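Signal – calcium-sensitive Fluo-8 signal, excitation 470-495, emission 515-575 nm · System – RD-HGA16 (CHO) cells co-expressing Gα16 and hTAAR1 · Incubation – 17-24 h seeding, 75 min 37 °C dye, 30 min RT · Compound dosing – 3 µM single concentration · Repeats – no replicates (n 1)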
TAAR1 antagonist: human TAAR1 antagonists, primary screen, Fluo-8 calcium fluorescence, CHO RD-HGA16 cells; actives 1.5% (n = 360,000); inhibition, % at 3 µM; antagonist; AID 624466, 2012; Trace amine-associated receptor 1 (Homo sapiens), Q96RJ0;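 active = inhibition above a per-plate cutoff, the mean inhibition of test compounds on that plate plus 3 SD, cut at about 49% in these data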;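 note: 0% = DMSO plus EC80 beta-PEA response and 100% = DMSO alone without agonist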
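System: RD-HGA16 CHO cells with stable hTAAR1 and Gα16 | Probe or stimulus: EC80 β-phenethylamine stimulus | Dosing: 3 µM, single point | Times: Dye loading 75 min at 37 °C, then 30 min room temperature | Measured by: Fluo-8 calcium-sensitive fluorescence | Read-out basis: % inhibition of agonist calcium response | Replicates: n of 1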
CHO parental Ca: ATP-evoked calcium signal inhibitors, parental CHO, primary screen, counter-screen for OX1R antagonist project, cell-based, fluorescence, Fluo-8 calcium dye. parental CHO-K1, ATP-induced calcium, Fluo-8 fluorescence. inhibition, % at 5.6 µM. AID 463079, 2010. actives 0.63% (n = 330,000);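 active = inhibition above that plate's mean sample inhibition plus 3 SD, cut at about 26% in these data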;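 note: 0% = ATP-challenged DMSO wells and 100% = DMSO wells without ATP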
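Measured by: calcium-sensitive Fluo-8 fluorescence / Test system: CHO parental line / Controls: ATP-challenged DMSO wells low, unchallenged DMSO wells high / Measure: % inhibition / Compound: single nominal dose of 5.6 µM per compound / Replicates: single well per compound, no replicates / Reagent: ATP as calcium-mobilizing challenge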
OX1R antag-2: OX1R (HCRTR1) antagonists, primary screen, fluorescence, CHO/OX1R cells, Fluo-8 calcium, orexin A; Fluo-8 calcium fluorescence; inhibition, % at 5 µM; actives 0.43% (n = 330,000); AID 434989, 2010;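 active = inhibition above its plate's threshold, mean inhibition of all tested compounds on the plate plus 3 SD, cut at about 37% in these data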;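 note: 0% = orexin A challenge wells and 100% = SB-334867-A antagonist wells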
GPR7 antag: GPR7 receptor antagonists, primary screen, cell-based, fluorescence, single concentration. Neuropeptides B/W receptor type 1 (Homo sapiens), P48145. GPR7-expressing cells, fluorescence antagonist assay. inhibition, % at 4.4 µM. actives 1.1% (n = 290,000). AID 1861, 2009; in the data active = inhibition above about 16%, passing the limit was not always enough;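 note: cells stimulated with the agonist NPW; 0% = agonist with vehicle and 100% = vehicle without agonist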
Target sequence (P48145 whole entry, looked up): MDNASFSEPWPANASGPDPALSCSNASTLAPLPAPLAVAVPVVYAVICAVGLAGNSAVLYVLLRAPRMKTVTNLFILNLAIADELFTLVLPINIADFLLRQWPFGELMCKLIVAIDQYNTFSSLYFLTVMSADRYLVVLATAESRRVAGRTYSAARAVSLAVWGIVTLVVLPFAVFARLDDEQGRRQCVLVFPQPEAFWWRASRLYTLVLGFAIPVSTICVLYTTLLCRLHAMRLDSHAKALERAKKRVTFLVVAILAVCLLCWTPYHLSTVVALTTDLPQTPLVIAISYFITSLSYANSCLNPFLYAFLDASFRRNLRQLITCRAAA
GPR7 antag conf: GPR7 receptor antagonists, confirmation, cell-based, fluorescence, single concentration. actives 52% (n = 2,400). inhibition, % at 4.4 µM. GPR7-expressing cells, calcium fluorescence antagonist mode. shares compounds with GPR7 antag. AID 1952, 2009; in the data active = inhibition above about 24%;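 note: stimulated with the GPR7 agonist NPW; 0% = agonist plus vehicle and 100% = vehicle alone without agonist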
MCHR1 antag: MCHR1 antagonists in cells, counter-screen for GPR7 antagonist project, cell-based, fluorescence, human; shares compounds with GPR7 antag; MCHR1-expressing cells, fluorescence antagonist assay; inhibition, % at 4.4 µM; actives 62% (n = 2,400); in the data active = inhibition above about 22%;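 note: 0% = vehicle with agonist and 100% = vehicle without agonist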
* marks the source's active call; other numbers are inactive results; nt = no result shown.

SMILES | OX1R antag-1 | TAAR1 ag | TAAR1 antagonist | CHO parental Ca | OX1R antag-2 | GPR7 antag | GPR7 antag conf | MCHR1 antag
c1ccc(Cc2nnc(-c3ccccc3)o2)cc1 | 0.6 | 8.3 | 23.0 | -6.9 | -0.3 | 69.5* | 71.4* | 60.3*
Cc1cc2c(c(=O)o1)[C@@]1(C(=O)N(C)c3c(Br)cccc31)C1=C(CCCC1=O)O2 | nt | 1.3 | -19.6 | nt | nt | nt | nt | nt
CCc1noc(C)c1C(=O)Nc1ccc(Cl)c(S(=O)(=O)N2CCCCC2)c1 | 18.4 | 4.8 | 37.2 | -2.7 | -4.2 | nt | nt | nt
COc1cc(OC)c(CN2CCc3c([nH]c4ccccc34)C2)cc1Br | 26.6 | 25.6 | 7.0 | -11.9 | -0.9 | 28.7* | 21.3 | 4.8
CCCCNCCCOc1cccc(Cl)c1Cl | 15.6 | 37.9* | -13.5 | -9.2 | -12.7 | 35.2* | 14.5 | 11.0
CC(C)C[C@H]1COc2cc(Br)ccc2S(=O)(=O)N1Cc1ccc(Cl)cc1 | nt | 3.0 | -17.3 | nt | nt | nt | nt | nt
CCC(C)(C)c1ccc(OCCCC[n+]2cccc(C)c2)c(C(C)(C)CC)c1 | nt | 31.6 | -16.4 | nt | nt | 21.1* | 77.7* | 90.5*
CCOC(=O)CN1C(=O)S/C(=C/c2ccc(C)o2)C1=O | 11.4 | 2.7 | 16.9 | -3.1 | -8.7 | 8.6 | nt | nt
CC(C)C(=O)NC(=S)/C=C1/N(C)c2ccccc2C1(C)C | 13.9 | 0.7 | 2.9 | 0.3 | -6.2 | 0.7 | nt | nt
CC(NCc1ccc(-c2ccccc2)cc1)C(O)c1ccccc1 (configuration not stated) | 10.0 | 26.9 | 31.2 | 4.7 | -3.9 | 30.9* | 25.0* | 51.1*
COc1ccc(CCNCC(O)Cn2c3ccccc3c3ccccc32)cc1OC (configuration not stated) | -0.4 | 17.7 | 5.0 | 16.2 | 22.9 | 43.4* | 56.0* | 74.1*
COc1cccc(C2Nc3ccccc3C(=O)N2c2ccc(F)cc2)c1O (configuration not stated) | -11.3 | 2.0 | -9.9 | -5.6 | -8.1 | 0.8 | nt | nt
CCC(=O)N/C(=N/c1nc(C)cc(C)n1)Nc1ccc(OC)cc1 | 8.5 | 6.0 | -3.5 | -16.7 | 2.5 | 35.5* | -3.7 | 17.2
COc1ccc(CC(N)c2csc(NC(=O)Nc3ccccc3-c3ccccc3)n2)cc1 (configuration not stated) | nt | 2.4 | 14.7 | nt | nt | nt | nt | nt
CCCCn1cnc2c(c(-c3ccccc3)c(-c3ccccc3)n2Cc2ccco2)c1=N | 4.3 | 34.6 | -13.0 | -15.5 | -17.3 | 32.4* | 54.4* | 96.8*
O=C(Nc1cccnc1)c1cc(-c2ccccc2O)on1 | 7.0 | 6.6 | -13.8 | -5.3 | -7.8 | 38.5* | 40.4* | 43.3*
CC1(C(=O)NCc2ccccc2)CN(S(C)(=O)=O)CC(=O)N1CCc1ccccc1F (configuration not stated) | nt | 11.0 | -9.3 | nt | nt | nt | nt | nt
COc1ccc(C(O)c2ncc(-c3ccc4ccccc4c3)[nH]2)cc1 (configuration not stated) | nt | 7.8 | -6.5 | nt | nt | nt | nt | nt
O=C(N/N=C/c1ccc(OCc2ccccc2)cc1)c1cc[n+](Cc2ccccc2)cc1 | 20.4 | 5.4 | -9.3 | -0.8 | -1.0 | -11.2 | nt | nt
Cn1c(=O)c([N+](=O)[O-])c(Cl)c2ccccc21 | nt | -0.4 | -2.0 | nt | nt | 26.3* | 51.0* | 76.2*
COc1ccc(-c2cc(-c3nnc(COC(=O)CC4CCCC4)o3)c3ccccc3n2)cc1OC | 4.1 | 3.9 | 29.0 | -2.4 | -27.5 | -2.3 | nt | nt
COc1ccc2[nH]c3c(c2c1)CCN1C(=O)N([C@@H](C)C(=O)NC2CCCCC2C)C(=O)[C@]31C (some centres not stated) | 47.0* | -1.2 | -14.6 | -17.2 | -3.5 | 22.8* | 9.8 | 58.3*
O=C(/C=C(\Nc1cc(Cl)c(Cl)c(Cl)c1)c1ccccc1)c1ccccc1 | nt | 0.3 | -16.9 | nt | nt | nt | nt | nt
CC1(C)CC(C(CC(=O)N2CCCC2)Cc2ccccc2)CCO1 (configuration not stated) | -1.1 | 6.0 | -10.5 | -9.6 | -20.8 | 23.0* | 9.0 | 14.0
O=C(CCN(CCO)Cc1ccccc1)Nc1ccc(Br)cc1 | 14.5 | 10.8 | 6.4 | -2.6 | -14.8 | 24.1* | 23.8* | 7.0
SMILES | OX1R antag-1 | TAAR1 ag | TAAR1 antagonist | CHO parental Ca | OX1R antag-2 | GPR7 antag | GPR7 antag conf | MCHR1 antag
C#CC(CO)N(CCN(Cc1ccccc1)C(C#C)CO)Cc1ccccc1 (configuration not stated) | 15.1 | 1.9 | 15.1 | -21.7 | -28.6 | nt | nt | 13.6
CC(C)(C)c1ccc(CC(=O)N2CCC2(C)C(=O)NCc2cccc3ccccc23)cc1 (configuration not stated) | nt | 6.1 | 2.4 | nt | nt | nt | nt | nt
C=CCc1cc(OC)ccc1OCCN1CC(C)OC(C)C1 (configuration not stated) | 3.2 | 1.0 | -12.6 | -19.4 | -18.3 | -5.7 | nt | nt
Cc1ccccc1NC(=O)C1CCCN(c2ncnc3onc(-c4ccc(F)cc4)c23)C1 (configuration not stated) | 13.2 | -1.0 | -6.8 | -17.4 | -16.4 | 27.8* | 28.2* | 14.6
Nc1c(C(=O)O)sc2nc(-c3ccccc3)c3c(c12)CCCC3 | 5.3 | -0.5 | 1.1 | -8.6 | -17.1 | -6.6 | nt | nt
CCc1nc2ccc(C(=O)N(CC)CCN(C)C)cn2c1N(CC)CCOC | nt | 1.3 | -19.9 | nt | nt | nt | nt | nt
Cc1ccc(NC(=S)NCc2ccc(Cl)cc2)c(C)c1 | 3.8 | -0.2 | -6.7 | -1.0 | -29.0 | 30.9* | 24.2* | 9.9
Cc1ccc[n+](CC(=O)Nc2cc(C(F)(F)F)ccc2Cl)c1 | 20.6 | 13.1 | 0.4 | 7.3 | 4.8 | -2.1 | nt | nt
CC(=O)O[C@H]1CC[C@]2(C)C3CC[C@]4(C)[C@@H]([C@H](C)/C=C/[C@H](C)C(C)C)CC[C@H]4[C@@]34C=C[C@]2(C1)N(C(=O)c1ccccc1)O4 (some centres not stated) | nt | -0.7 | -22.2 | nt | nt | nt | nt | nt
CCOC(=O)c1c(CSCc2ccccc2)oc2ccc(O)c(CN(C)C)c12 | 3.4 | 23.3 | -1.7 | -3.1 | -21.6 | 40.1* | 40.3* | 67.8*
COc1ccc(NC(=O)N(C)C[C@H]2Oc3c(NC(=O)C4CC4)cccc3C(=O)N([C@H](C)CO)C[C@@H]2C)cc1 | 1.4 | 7.5 | -11.2 | -4.2 | -20.3 | nt | nt | nt
